Results published in ChEMBL document CHEMBL1132926, “2-amino-2-oxazolines as subtype selective alpha(2) adrenoceptor agonists” (J Med Chem, 2000).
Activity calls are given as the source filed them. The calls are words filed in the database; no cut-off is given here.

Key:
[1] = target: T1, Alpha-2A adrenergic receptor (Homo sapiens, UniProt P08913); assay: Inhibitory constant against human Alpha-2A adrenergic receptor expressed in LM(tk-) cells using [3H]rauwolscine; assay type: cell-based
T1 sequence (P08913 whole entry): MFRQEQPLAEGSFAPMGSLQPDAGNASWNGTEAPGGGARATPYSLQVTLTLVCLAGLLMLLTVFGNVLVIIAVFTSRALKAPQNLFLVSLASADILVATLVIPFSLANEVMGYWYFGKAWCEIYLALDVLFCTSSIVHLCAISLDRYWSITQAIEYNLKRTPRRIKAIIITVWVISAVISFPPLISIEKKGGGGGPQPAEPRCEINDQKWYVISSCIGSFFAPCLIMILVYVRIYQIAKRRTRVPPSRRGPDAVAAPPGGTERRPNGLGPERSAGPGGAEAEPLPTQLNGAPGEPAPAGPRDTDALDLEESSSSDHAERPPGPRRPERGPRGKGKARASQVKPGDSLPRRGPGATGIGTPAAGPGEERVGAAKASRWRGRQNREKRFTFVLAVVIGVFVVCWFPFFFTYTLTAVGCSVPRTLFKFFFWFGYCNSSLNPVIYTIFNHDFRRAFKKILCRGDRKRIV
In short: (§1)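 Equilibrium competition binding against [3H]rauwolscine on membranes from cultured cells stably transfected with cloned human alpha2 subtypes: alpha2A and alpha2C in LM(tk-) cells, alpha2B in Y-1 cells. Equilibrium inhibition constants were estimated by nonlinear regression and reported as pKi.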

[2] = target: T2, Alpha-2B adrenergic receptor (Homo sapiens, UniProt P18089); assay: Inhibitory constant against human Alpha-2B adrenergic receptor expressed in Y-1 cells using [3H]rauwolscine; assay type: cell-based; in short: as §1
T2 sequence (P18089 whole entry): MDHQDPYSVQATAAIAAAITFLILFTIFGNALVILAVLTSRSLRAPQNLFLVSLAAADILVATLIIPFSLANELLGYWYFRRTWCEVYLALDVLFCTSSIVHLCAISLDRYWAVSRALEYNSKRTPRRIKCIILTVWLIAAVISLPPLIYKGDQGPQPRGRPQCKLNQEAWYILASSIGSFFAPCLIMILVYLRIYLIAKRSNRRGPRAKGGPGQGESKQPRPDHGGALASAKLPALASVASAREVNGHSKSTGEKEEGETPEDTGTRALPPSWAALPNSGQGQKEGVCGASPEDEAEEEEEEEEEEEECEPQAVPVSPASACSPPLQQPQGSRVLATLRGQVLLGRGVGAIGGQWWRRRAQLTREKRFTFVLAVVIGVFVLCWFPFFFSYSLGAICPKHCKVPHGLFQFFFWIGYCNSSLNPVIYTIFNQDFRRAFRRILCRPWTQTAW

[3] = target: T3, Alpha-2C adrenergic receptor (Homo sapiens, UniProt P18825); assay: (§2) Alpha2c receptor agonism measured as ability to inhibit forskolin-stimulated synthesis of cAMP; assay type: functional
T3 sequence (P18825 whole entry): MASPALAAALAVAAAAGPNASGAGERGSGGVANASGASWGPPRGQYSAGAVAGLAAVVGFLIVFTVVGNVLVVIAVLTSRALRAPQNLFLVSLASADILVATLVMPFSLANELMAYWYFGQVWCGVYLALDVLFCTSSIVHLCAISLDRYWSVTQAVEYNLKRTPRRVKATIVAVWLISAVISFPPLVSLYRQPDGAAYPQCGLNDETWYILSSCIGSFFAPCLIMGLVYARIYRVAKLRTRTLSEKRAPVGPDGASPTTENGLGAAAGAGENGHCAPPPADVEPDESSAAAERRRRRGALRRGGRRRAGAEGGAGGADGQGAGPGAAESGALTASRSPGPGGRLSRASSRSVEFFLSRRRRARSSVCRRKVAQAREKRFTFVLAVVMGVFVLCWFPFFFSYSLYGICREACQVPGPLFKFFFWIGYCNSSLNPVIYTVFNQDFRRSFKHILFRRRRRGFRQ

[4] = target: T1, Alpha-2A adrenergic receptor; assay: Alpha-2A adrenergic receptor agonism measured as ability to inhibit forskolin-stimulated synthesis of cAMP; assay type: functional
[5] = target: T4, Alpha-2B adrenergic receptor (Homo sapiens) (UniProt P18089); assay: Alpha2b receptor agonism measured as ability to inhibit forskolin-stimulated synthesis of cAMP; NA=not active; assay type: functional
T4 sequence (whole entry): T2 sequence (P18089 whole entry)

[6] = target: T3, Alpha-2C adrenergic receptor; assay: Inhibitory constant, using [3H]rauwolscine in LM(tk-) cells stably transfected with cloned human Alpha-2C adrenergic receptor; assay type: cell-based; in short: as §1
[7] = target: T5, Alpha-2C adrenergic receptor (Homo sapiens) (UniProt P18825); assay: Alpha2c receptor agonism measured as ability to inhibit forskolin-stimulated synthesis of cAMP; NA=not active (IA< 0.3); assay type: functional
T5 sequence (whole entry): T3 sequence (P18825 whole entry)

[8] = target: T4, Alpha-2B adrenergic receptor (Homo sapiens); assay: Alpha-2B adrenergic receptor agonism measured as ability to inhibit forskolin-stimulated synthesis of cAMP; NA=not active (IA< 0.3); assay type: functional
[9] = target: T6, Alpha-2A adrenergic receptor (Homo sapiens) (UniProt P08913); assay: Alpha-2A adrenergic receptor agonism measured as ability to inhibit forskolin-stimulated synthesis of cAMP; NA=not active; assay type: functional
T6 sequence (whole entry): T1 sequence (P08913 whole entry)

[10] = target: T4, Alpha-2B adrenergic receptor (Homo sapiens); assay: Alpha2b receptor agonism measured as ability to inhibit forskolin-stimulated synthesis of cAMP;NA=not active; assay type: functional
[11] = target: T5, Alpha-2C adrenergic receptor (Homo sapiens); assay: Alpha2c receptor agonism measured as ability to inhibit forskolin-stimulated synthesis of cAMP; NA=not active; assay type: functional
[12] = target: T4, Alpha-2B adrenergic receptor (Homo sapiens); assay: Alpha-2B adrenergic receptor agonism measured as ability to inhibit forskolin-stimulated synthesis of cAMP; NA=not active; assay type: functional
[13] = target: T5, Alpha-2C adrenergic receptor (Homo sapiens); assay: Alpha-2C adrenergic receptor agonism measured as ability to inhibit forskolin-stimulated synthesis of cAMP; NA=not active; assay type: functional
[14] = target: T6, Alpha-2A adrenergic receptor (Homo sapiens); assay: Alpha2a receptor agonism measured as ability to inhibit forskolin-stimulated synthesis of cAMP; assay type: functional
[15] = target: T5, Alpha-2C adrenergic receptor (Homo sapiens); assay: as §2; assay type: functional
[16] = target: T4, Alpha-2B adrenergic receptor (Homo sapiens); assay: (§3) Alpha-2B adrenergic receptor agonism measured as ability to inhibit forskolin-stimulated synthesis of cAMP; assay type: functional
[17] = target: T2, Alpha-2B adrenergic receptor; assay: as §3; assay type: functional
[18] = target: T3, Alpha-2C adrenergic receptor; assay: Alpha-2C adrenergic receptor agonism measured as ability to inhibit forskolin-stimulated synthesis of cAMP; assay type: functional
[19] = target: T3, Alpha-2C adrenergic receptor; assay: Inhibitory constant determined using [3H]rauwolscine in LM(tk-) cells stably transfected with cloned human Alpha-2C adrenergic receptor; assay type: cell-based; in short: as §1

SMILES	Ki [1] [nM]	Ki [2] [nM]	EC50 [3] [nM]	EC50 [4] [nM]	Ki [6] [nM]	alpha-2A agonist activity [9]	NA [12]	further results
C(=C\c1ccccc1)/C[C@H]1C2CCC(C2)[C@H]1NC1=NCCO1 (some centres not stated)	15.8	102	2	70.8	85.1	–	–	NA [5]: inactive
c1ccc(C[C@H]2CCCC[C@@H]2NC2=NCCO2)cc1	20.9	40.7	–	–	66.1	inactive	–	NA [7]: inactive; NA [8]: inactive
c1ccc(C[C@H]2C3CCC(C3)[C@H]2NC2=NCCO2)cc1 (some centres not stated)	13.8	40.7	13.8	–	79.4	inactive	–	NA [10]: inactive
c1ccc(CC[C@H]2CCCC[C@@H]2NC2=NCCO2)cc1	1.45	6.92	–	–	10.7	–	inactive	NA [11]: inactive; NA [9]: inactive
c1ccc(CCC[C@H]2CCCC[C@@H]2NC2=NCCO2)cc1	15.1	32.4	26.9	–	32.4	inactive	inactive	–
c1ccc(CCC[C@H]2C3CCC(C3)[C@H]2NC2=NCCO2)cc1 (some centres not stated)	30.9	141	60.3	34.7	123	–	–	NA [5]: inactive
c1ccc([C@H]2CCCC[C@@H]2NC2=NCCO2)cc1	18.2	22.4	–	–	52.5	inactive	inactive	NA [13]: inactive
CCC[C@H]1C2CCC(C2)[C@H]1NC1=NCCO1 (some centres not stated)	28.2	91.2	21.4	11	123	–	–	Intrinsic activity [14]: 0.9; Intrinsic activity [15]: 0.9; Intrinsic activity [16]: 0.4; EC50 [17]: 562 nM
CCC[C@H]1CCCC[C@@H]1NC1=NCCO1	2.95	5.89	–	1.62	–	–	–	EC50 [18]: 4.07 nM; Ki [19]: 24.5 nM; EC50 [17]: 9.33 nM
